Experimental data published in ChEMBL document CHEMBL1156054, “Allosteric functional switch of neurokinin A-mediated signaling at the neurokinin NK2 receptor: structural exploration” (J Med Chem, 2009).
Active and inactive are the calls of the source. The rule behind the calls is not given here.

These compounds were tested against T1, Substance-K receptor (Rattus norvegicus) (UniProt P16610) (assay: Allosteric modulation of rat NK2 receptor expressed in HEK293 cells assessed as formation of active receptor calcium-triggering conformation at 10 uM in presence of 20nM NKA-Bo by FRET assay).
T1 sequence (whole entry): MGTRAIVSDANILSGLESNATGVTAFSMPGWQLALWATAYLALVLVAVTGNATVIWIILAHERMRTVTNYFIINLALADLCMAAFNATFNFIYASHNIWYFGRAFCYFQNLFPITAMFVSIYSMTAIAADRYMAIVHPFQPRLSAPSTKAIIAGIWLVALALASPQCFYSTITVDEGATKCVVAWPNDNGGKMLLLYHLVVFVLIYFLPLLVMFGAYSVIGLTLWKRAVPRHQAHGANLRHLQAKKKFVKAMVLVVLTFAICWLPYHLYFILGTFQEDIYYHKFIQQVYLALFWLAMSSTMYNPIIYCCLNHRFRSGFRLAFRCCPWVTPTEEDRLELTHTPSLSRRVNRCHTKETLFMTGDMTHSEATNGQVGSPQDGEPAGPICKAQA
Assay type: functional, cell-based
Procedure, shortened: (§1)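 HEK293 cells stably expressing EGFP-fused rat NK2 receptor (hygromycin B 500 μg/mL selection) are suspended in Hepes-BSA buffer, pH 7.4, with protease inhibitors. EGFP emission is read at 510 nm with 470 nm excitation. 20 nM NKA-Bo is added at 50 s, compound (10 μM) at 450 s for 150 s, then excess unlabeled NKA at 600 s.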

| Activity | Compound |
| --- | --- |
| 42% | O=C(CN(Cc1ccccc1)Cc1ccc2ccccc2c1)OCCN1CCOCC1 |
| 54% | COc1ccc(CN(CC#N)Cc2ccc3ccccc3c2)cc1 |
| 44% | O=C(O)CCCCN(Cc1ccccc1)Cc1ccc2ccccc2c1 |
| 43% | N#CCN(Cc1ccc2ccccc2c1)Cc1ccccc1Br |
| 43% | O=C(CN(Cc1ccccc1)Cc1ccc2ccccc2c1)N1CCN(c2ccccc2)CC1 |
| 50% | N#CCN(Cc1ccccc1)Cc1ccc2ccccc2c1 |
| 59% | c1ccc(CN(Cc2ccc3ccccc3c2)c2cccnc2)cc1 |
| 54% | CCCCNC(=O)CN(Cc1ccccc1)Cc1ccc2ccccc2c1 |
| 46% | O=C(CN(Cc1ccccc1)Cc1ccc2ccccc2c1)OCCc1ccccc1 |
| 35% | O=C(O)CN(Cc1ccccc1)Cc1ccc2ccccc2c1 |
| 51% | C#CCN(Cc1ccccc1)Cc1ccc2ccccc2c1 |
| 49% | COc1ccc(CN(CC#N)Cc2ccccc2)cc1 |
| 38% | CCCCCCCCCCCCCCCCOC(=O)CN(Cc1ccccc1)Cc1ccc2ccccc2c1 |
| 45% | N#CCN(Cc1ccc(Br)cc1)Cc1ccc2ccccc2c1 |
| 61% | c1ccc(CN(Cc2ccc3ccccc3c2)c2ccncn2)cc1 |
| 47% | N#CCN(Cc1ccccc1)Cc1ccc2ccccc2n1 |
| 56% | c1ccc(CN(Cc2ccc3ccccc3c2)c2ccccn2)cc1 |
| 47% | N#CCN(Cc1ccc(I)cc1)Cc1ccc2ccccc2c1 |
| 39% | N#CCN(Cc1ccc(CCc2ccccc2)cc1)Cc1ccc2ccccc2c1 |
| 47% | N#CCN(C/C=C/c1ccccc1)Cc1ccccc1 |
| 53% | N#CCN(Cc1ccccc1)Cc1ccc(Cl)cc1 |
| 53% | O=C(CN(Cc1ccccc1)Cc1ccc2ccccc2c1)OCCO |
| 68% | N#CCCCN(Cc1ccccc1)Cc1ccc2ccccc2c1 |
| 51% | CCOC(=O)CN(Cc1ccccc1)Cc1ccc2ccccc2c1 |
| 58% | CN1CCN(C(=O)CN(Cc2ccccc2)Cc2ccc3ccccc3c2)CC1 |
| 48% | N#CCN(Cc1ccccc1)Cc1ccc(C(F)(F)F)cc1 |
| 44% | O=C(CN(Cc1ccccc1)Cc1ccc2ccccc2c1)N1CCCCC1 |
| 52% | CCOC(=O)CCCCN(Cc1ccccc1)Cc1ccc2ccccc2c1 |
| 45% | N#CCN(Cc1ccccc1)Cc1cccc(Cl)c1 |
| 46% | N#CCN(Cc1ccccc1)Cc1cnc2ccccc2c1 |

These compounds were tested against T1, Substance-K receptor (Rattus norvegicus) (assay: Allosteric modulation of rat NK2 receptor expressed in HEK293 cells assessed as formation of active receptor calcium-triggering conformation at 50 uM in presence of 20nM NKA-Bo by FRET assay).
Assay type: functional, cell-based

| Activity | Compound |
| --- | --- |
| 95% | N#CCN(Cc1ccccc1)Cc1ccc2ccccc2c1 |

The compounds below were run against T1, Substance-K receptor (Rattus norvegicus) (assay: Allosteric modulation of rat NK2 receptor expressed in HEK293 cells assessed as formation of active receptor cAMP-producing conformation at 10 uM in presence of 20nM NKA-Bo by FRET assay).
Assay type: functional, cell-based
Procedure, shortened: as §1

| Activity | Compound |
| --- | --- |
| 50% | N#CCN(Cc1ccccc1)Cc1ccc2ccccc2c1 |

What follows are compounds tested against T1, Substance-K receptor (Rattus norvegicus) (assay: Allosteric modulation of rat NK2 receptor expressed in HEK293 cells assessed as formation of active receptor cAMP-producing conformation at 50 uM in presence of 20nM NKA-Bo by FRET assay).
Assay type: functional, cell-based

| Activity | Compound |
| --- | --- |
| 5% | N#CCN(Cc1ccccc1)Cc1ccc2ccccc2c1 |

These compounds were tested against T1, Substance-K receptor (Rattus norvegicus) (assay: Allosteric modulation of rat NK2 receptor expressed in HEK293 cells assessed as enhancement of neurokinin A-induced intracellular calcium level at 20 uM by spectrofluorimetry).
Assay type: functional, cell-based

| Activity | Emax | Compound |
| --- | --- | --- |
| inactive | – | N#CCN(Cc1ccccc1)Cc1ccc2ccccc2c1 |
| – | 120% | N#CCCCN(Cc1ccccc1)Cc1ccc2ccccc2c1 |

What follows are compounds tested against T1, Substance-K receptor (Rattus norvegicus) (assay: Allosteric modulation of rat NK2 receptor expressed in HEK293 cells assessed as reduction of neurokinin A-induced cAMP production at 10 uM by radioimmunoassay).
Assay type: functional, cell-based
Parameters: scale not given: the % may be the effect or the level left
Procedure, shortened: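 HEK293 cells expressing NK2 receptor are seeded at 50000 on collagen-coated wells and cultured 3 days (~80% confluency). They are stimulated with increasing NKA concentrations with or without 10 μM compound. The reaction is stopped with ice-cold 0.2 M HCl and cAMP is measured by radioimmunoassay. Values are mean ± SD of six determinations; the change in maximal response amplitude is reported.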

| Activity | Compound |
| --- | --- |
| 33% | N#CCN(Cc1ccccc1)Cc1ccc2ccccc2c1 |
| 47% | N#CCCCN(Cc1ccccc1)Cc1ccc2ccccc2c1 |

These compounds were tested against T1, Substance-K receptor (Rattus norvegicus) (assay: Inhibition of NKA-Bo binding to rat NK2 receptor expressed in HEK293 cells at 10 uM by FRET assay relative to neurokinin A).
Assay type: cell-based
Procedure, shortened: as §1

| inhibition | Compound |
| --- | --- |
| 0% | O=C(CN(Cc1ccccc1)Cc1ccc2ccccc2c1)OCCN1CCOCC1 |
| 0% | COc1ccc(CN(CC#N)Cc2ccc3ccccc3c2)cc1 |
| 0% | O=C(O)CCCCN(Cc1ccccc1)Cc1ccc2ccccc2c1 |
| 0% | N#CCN(Cc1ccc2ccccc2c1)Cc1ccccc1Br |
| 0% | O=C(CN(Cc1ccccc1)Cc1ccc2ccccc2c1)N1CCN(c2ccccc2)CC1 |
| 0% | N#CCN(Cc1ccccc1)Cc1ccc2ccccc2c1 |
| 0% | c1ccc(CN(Cc2ccc3ccccc3c2)c2cccnc2)cc1 |
| 0% | CCCCNC(=O)CN(Cc1ccccc1)Cc1ccc2ccccc2c1 |
| 0% | O=C(CN(Cc1ccccc1)Cc1ccc2ccccc2c1)OCCc1ccccc1 |
| 0% | O=C(O)CN(Cc1ccccc1)Cc1ccc2ccccc2c1 |
| 0% | C#CCN(Cc1ccccc1)Cc1ccc2ccccc2c1 |
| 0% | COc1ccc(CN(CC#N)Cc2ccccc2)cc1 |
| 0% | CCCCCCCCCCCCCCCCOC(=O)CN(Cc1ccccc1)Cc1ccc2ccccc2c1 |
| 0% | N#CCN(Cc1ccc(Br)cc1)Cc1ccc2ccccc2c1 |
| 34% | c1ccc(CN(Cc2ccc3ccccc3c2)c2ccncn2)cc1 |
| 0% | N#CCN(Cc1ccccc1)Cc1ccc2ccccc2n1 |
| 17% | c1ccc(CN(Cc2ccc3ccccc3c2)c2ccccn2)cc1 |
| 0% | N#CCN(Cc1ccc(I)cc1)Cc1ccc2ccccc2c1 |
| 20% | N#CCN(Cc1ccc(CCc2ccccc2)cc1)Cc1ccc2ccccc2c1 |
| 0% | N#CCN(C/C=C/c1ccccc1)Cc1ccccc1 |
| 0% | N#CCN(Cc1ccccc1)Cc1ccc(Cl)cc1 |
| 0% | O=C(CN(Cc1ccccc1)Cc1ccc2ccccc2c1)OCCO |
| 0% | N#CCCCN(Cc1ccccc1)Cc1ccc2ccccc2c1 |
| 0% | CCOC(=O)CN(Cc1ccccc1)Cc1ccc2ccccc2c1 |
| 0% | CN1CCN(C(=O)CN(Cc2ccccc2)Cc2ccc3ccccc3c2)CC1 |
| 0% | N#CCN(Cc1ccccc1)Cc1ccc(C(F)(F)F)cc1 |
| 0% | O=C(CN(Cc1ccccc1)Cc1ccc2ccccc2c1)N1CCCCC1 |
| 0% | CCOC(=O)CCCCN(Cc1ccccc1)Cc1ccc2ccccc2c1 |
| 0% | N#CCN(Cc1ccccc1)Cc1cccc(Cl)c1 |
| 21% | N#CCN(Cc1ccccc1)Cc1cnc2ccccc2c1 |
